Source: ChEMBL document CHEMBL4251573, “Synthesis and biological evaluation of N-substituted 3-oxo-1,2,3,4-tetrahydro-quinoxaline-6-carboxylic acid derivatives as tubulin polymerization inhibitors” (Eur J Med Chem, 2018)
Active and inactive are the calls of the source. The rule behind the calls is not given here.

Key:
[1] = system: HeLa; assay: Cell cycle arrest in human HeLa cells assessed as accumulation at G0/G1 phase at 0.15 uM after 24 hrs by propidium iodide staining-based flow cytometric method (reference value: 62.2%); type: functional
[2] = system: K562; assay: Antiproliferative activity against human K562 cells after 72 hrs by MTT assay; type: functional, cell-based; conditions: K562, 72 h
Summary of the method: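 K562 cells were grown in RPMI 1640 with 10% FBS at 37 °C in 5% CO2, then seeded at 4000-6000 cells/well. Quadruplicate wells were exposed to drug for 72 h, with final DMSO below 0.1%. After 4 h with MTT, solubilizer (10% SDS, 5% isobutyl alcohol, 0.01 M HCl) was added for 12 h, then OD read at 490 nm. IC50 came from at least five concentrations; mean and SD of at least three experiments.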

[3] = system: HeLa; assay: Cell cycle arrest in human HeLa cells assessed as accumulation at G0/G1 phase at 0.25 uM after 24 hrs by propidium iodide staining-based flow cytometric method (reference value: 62.2%); type: functional
[4] = system: HeLa; assay: Cell cycle arrest in human HeLa cells assessed as accumulation at G2/M phase at 0.10 uM after 24 hrs by propidium iodide staining-based flow cytometric method (reference value: 19.9%); type: functional
[5] = system: HeLa; assay: Disruption of microtubule network in human HeLa cells after 24 hrs by Hoechst 33342 staining-based immunofluorescence microscopic method; type: cell-based
Summary of the method: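 HeLa cells were plated at 4000 per well for 24 h, then exposed for 24 h to vehicle or drug (0.1-0.2 μM). Fixation was 4% paraformaldehyde, 10 min, 4 °C, then 0.1% Triton X-100, 5 min, and 1% BSA block, 1 h. Staining used anti-α-tubulin (1:100, 12 h, 4 °C), then FITC anti-mouse IgG (1:100, 30 min, 37 °C), with Hoechst 33342 for nuclei. Imaged by fluorescence microscopy.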

[6] = system: HeLa; assay: Induction of apoptosis in human HeLa cells assessed as necrotic cells at 0.15 uM after 24 hrs by annexin V-FITC/propidium iodide staining-based flow cytometric method (reference value: 0.15%); type: functional
[7] = system: HeLa; assay: Cell cycle arrest in human HeLa cells assessed as accumulation at G0/G1 phase at 0.10 uM after 24 hrs by propidium iodide staining-based flow cytometric method (reference value: 62.2%); type: functional
[8] = system: HeLa; assay: Induction of apoptosis in human HeLa cells assessed as cell shrinkage at 0.10 to 0.20 uM by microscopic method; type: functional, cell-based
Summary of the method: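 Morphology of HeLa cells was examined by light microscopy after 24 h exposure to 0.10, 0.15 or 0.20 μM, or 0.1% DMSO, alongside the annexin V/PI experiment.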

[9] = system: HeLa; assay: Cell cycle arrest in human HeLa cells assessed as accumulation at G2/M phase at 0.15 uM after 24 hrs by propidium iodide staining-based flow cytometric method (reference value: 19.9%); type: functional
[10] = system: HeLa; assay: Cell cycle arrest in human HeLa cells assessed as accumulation at G2/M phase after 24 hrs by propidium iodide staining-based flow cytometric method; type: functional
[11] = system: HeLa; assay: Induction of apoptosis in human HeLa cells assessed as early apoptotic cells at 0.15 uM after 24 hrs by annexin V-FITC/propidium iodide staining-based flow cytometric method (reference value: 2.31%); type: functional
[12] = system: HeLa; assay: Induction of apoptosis in human HeLa cells assessed as early apoptotic cells at 0.20 uM after 24 hrs by annexin V-FITC/propidium iodide staining-based flow cytometric method (reference value: 2.31%); type: functional

IC50 [2]: 164 nM
Compound: COC(=O)c1ccc2c(c1)NC(=O)CN2C(=O)c1cc(OC)c(OC)c(OC)c1
Activity [1]: 30.6%
Activity [3]: 13.8%
Activity [4]: 21.8%
Activity [5]: Dose-dependent effect
Activity [6]: 3.81%
Activity [7]: 55.2%
Activity [8]: Active
Activity [9]: 29.2%
Activity [10]: Dose-dependent effect
Activity [11]: 16.5%
Activity [12]: 17.05%
